Test results reported in ChEMBL document CHEMBL1138247 (J Med Chem, 2007).

Key:
[1] = Partition coefficient, log P of the compound; type: physicochemical; settings: octanol/water
Procedure, shortened: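 logP extrapolated from reverse-phase HPLC retention time converted to capacity factor k, against a standard calibration curve built from compounds of known logP.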

[2] = target: Integrin alpha-4/beta-1 (Homo sapiens, UniProt P05556+P13612); assay: Inhibition of integrin alpha4beta1 receptor-mediated human Molt-4 cell adhesion to CS1 peptide; type: cell-based
Sequence of Integrin alpha-4/beta-1 (P05556 whole entry): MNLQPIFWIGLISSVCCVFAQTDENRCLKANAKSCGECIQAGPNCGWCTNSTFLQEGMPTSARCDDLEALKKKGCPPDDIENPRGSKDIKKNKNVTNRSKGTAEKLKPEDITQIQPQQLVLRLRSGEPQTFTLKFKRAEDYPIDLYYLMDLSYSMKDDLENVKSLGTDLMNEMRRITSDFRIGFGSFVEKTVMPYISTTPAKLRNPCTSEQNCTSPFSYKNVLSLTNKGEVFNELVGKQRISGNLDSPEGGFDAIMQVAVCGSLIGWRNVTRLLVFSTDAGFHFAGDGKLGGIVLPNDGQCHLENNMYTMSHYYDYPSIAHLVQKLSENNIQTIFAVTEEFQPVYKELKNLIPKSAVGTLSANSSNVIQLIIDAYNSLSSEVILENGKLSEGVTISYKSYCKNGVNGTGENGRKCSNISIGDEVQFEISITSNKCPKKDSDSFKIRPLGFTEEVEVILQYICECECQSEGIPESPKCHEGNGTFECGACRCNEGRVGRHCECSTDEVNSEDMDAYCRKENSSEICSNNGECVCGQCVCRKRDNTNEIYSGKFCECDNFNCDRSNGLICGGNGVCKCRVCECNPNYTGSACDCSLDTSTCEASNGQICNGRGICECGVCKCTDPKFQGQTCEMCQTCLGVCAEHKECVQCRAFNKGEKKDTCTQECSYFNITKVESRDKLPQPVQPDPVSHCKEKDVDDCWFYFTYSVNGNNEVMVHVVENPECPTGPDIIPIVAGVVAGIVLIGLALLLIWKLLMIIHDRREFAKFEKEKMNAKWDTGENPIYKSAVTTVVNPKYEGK
Sequence of Integrin alpha-4/beta-1 (P13612 whole entry): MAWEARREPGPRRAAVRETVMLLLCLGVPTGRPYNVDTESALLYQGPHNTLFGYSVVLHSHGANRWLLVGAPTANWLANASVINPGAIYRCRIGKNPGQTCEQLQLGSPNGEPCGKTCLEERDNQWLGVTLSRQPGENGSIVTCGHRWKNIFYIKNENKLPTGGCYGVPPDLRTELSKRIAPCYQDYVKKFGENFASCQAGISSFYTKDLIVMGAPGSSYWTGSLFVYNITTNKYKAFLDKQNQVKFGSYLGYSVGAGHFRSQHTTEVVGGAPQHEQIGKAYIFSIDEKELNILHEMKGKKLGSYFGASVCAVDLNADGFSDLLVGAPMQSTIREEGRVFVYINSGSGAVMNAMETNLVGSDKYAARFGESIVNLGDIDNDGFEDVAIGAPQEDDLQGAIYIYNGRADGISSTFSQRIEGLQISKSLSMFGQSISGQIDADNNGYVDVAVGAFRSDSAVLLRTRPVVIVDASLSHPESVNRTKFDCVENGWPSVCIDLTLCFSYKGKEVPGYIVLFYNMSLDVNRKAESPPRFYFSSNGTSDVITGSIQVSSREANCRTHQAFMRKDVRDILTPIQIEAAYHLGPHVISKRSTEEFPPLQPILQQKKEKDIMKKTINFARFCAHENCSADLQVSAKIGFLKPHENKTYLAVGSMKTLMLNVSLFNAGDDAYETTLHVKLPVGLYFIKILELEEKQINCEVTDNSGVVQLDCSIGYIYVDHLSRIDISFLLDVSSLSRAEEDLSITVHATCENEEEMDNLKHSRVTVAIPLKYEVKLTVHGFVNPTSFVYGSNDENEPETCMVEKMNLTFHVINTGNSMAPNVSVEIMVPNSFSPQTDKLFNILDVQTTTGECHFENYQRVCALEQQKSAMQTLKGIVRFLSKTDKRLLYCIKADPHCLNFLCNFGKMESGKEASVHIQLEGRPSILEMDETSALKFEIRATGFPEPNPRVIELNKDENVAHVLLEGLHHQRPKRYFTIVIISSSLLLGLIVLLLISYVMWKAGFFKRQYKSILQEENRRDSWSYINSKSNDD

logP [1]	IC50 [2] [nM]	SMILES
1.83	420	NC(=O)C1(NC(=O)[C@@H](CCCC(=O)O)NC(=O)[C@@H](CCCCNC(=O)/C=C/c2cccnc2)NC(=O)c2ccc(Nc3nc4ccccc4[nH]3)cc2)CCCCC1
2.12	186	NC(=O)C1(NC(=O)[C@@H](CCCC(=O)O)NC(=O)[C@@H](CCCCNC(=O)/C=C/c2cccnc2)NC(=O)c2cccc(Nc3nc4ccccc4[nH]3)c2)CCCCC1
2.23	0.305	NC(=O)C1(NC(=O)[C@@H](CCCC(=O)O)NC(=O)[C@@H](CCCCNC(=O)/C=C/c2cccnc2)NC(=O)Cc2ccc(Nc3nc4ccccc4[nH]3)cc2)CCCCC1
2.8	344	NC(=O)C1(NC(=O)[C@@H](CCCC(=O)O)NC(=O)[C@@H](CCCCNC(=O)/C=C/c2cccnc2)NC(=O)CCc2ccc(Nc3nc4ccccc4[nH]3)cc2)CCCCC1
1.86	655	Cc1cccc2[nH]c(Nc3ccc(C(=O)N[C@H](CCCCNC(=O)/C=C/c4cccnc4)C(=O)N[C@H](CCCC(=O)O)C(=O)NC4(C(N)=O)CCCCC4)cc3)nc12
1.96	340	NC(=O)C1(NC(=O)[C@@H](CCCC(=O)O)NC(=O)[C@@H](CCCCNC(=O)/C=C/c2cccnc2)NC(=O)Cc2ccc(Nc3nc4cc(Br)ccc4[nH]3)cc2)CCCCC1
2.63	444	CC(C(=O)N[C@H](CCCCNC(=O)/C=C/c1cccnc1)C(=O)N[C@H](CCCC(=O)O)C(=O)NC1(C(N)=O)CCCCC1)c1ccc(Nc2nc3ccccc3[nH]2)cc1 (stereo partly specified)
2.58	27.5	Cc1cccc2[nH]c(Nc3ccc(CC(=O)N[C@H](CCCCNC(=O)/C=C/c4cccnc4)C(=O)N[C@H](CCCC(=O)O)C(=O)NC4(C(N)=O)CCCCC4)cc3)nc12
